Assay type in all cases: functional, Artery
For test [1], the system named is Rattus norvegicus. Briefly: The maximum fall in systolic blood pressure was determined at a dose of 10 mg/kg after oral administration in rats. The method in brief: (§1)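 Conscious spontaneously hypertensive rats (Japanese Okamoto strain, 14–24 weeks old), used only if systolic pressure was >180 mmHg, six per dose level. Dosed by oral needle into the esophagus as a solution or suspension in 1% w/v methylcellulose. Systolic pressure was read by tail-cuff, each reading the mean of at least six recordings, before dosing and at intervals from 1 to 6 h. The maximum fall was taken.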

For test [2], the system named is Rattus norvegicus. Briefly: The maximum fall in systolic blood pressure was determined at a dose of 3.0 mg/kg after oral administration in rats. Summed up:
as §1

Test [3] concerns Rattus norvegicus. Briefly: The maximum fall in systolic blood pressure was determined at a dose of 0.3 mg/kg after oral administration in rats. The method in brief:
as §1

Test [4] relates to Rattus norvegicus. The experiment in a line: The maximum fall in systolic blood pressure was determined at a dose of 1 mg/kg after oral administration in rats. The method in brief:
as §1

Test [5] deals with Rattus norvegicus. Briefly: The maximum fall in systolic blood pressure was determined at a dose of 1.0 mg/kg after oral administration in rats. The method in brief:
as §1

Test [6] relates to Rattus norvegicus. The experiment in a line: The maximum fall in systolic blood pressure was determined at a dose of 0.1 mg/kg after oral administration in rats. The method in brief:
as §1

For test [7], the system named is Rattus norvegicus. The experiment in a line: The maximum fall in systolic blood pressure was determined at a dose of 3 mg/kg after oral administration in rats. Summed up:
as §1

Test [8] relates to Rattus norvegicus. The experiment in a line: The maximum fall in systolic blood pressure was determined at a dose of 10.0 mg/kg after oral administration in rats. The method in brief: as §1

Turning to `CC1(C)Oc2ncccc2[C@@H](N2CCCC2=O)[C@@H]1O`, the “Max fall in blood pressure” value in the test on Rattus norvegicus [1] is reported as 5%.
For `CC(=O)NC1c2cc(C)ccc2OC(C)(C)[C@H]1O` (some centres not stated), the “Max fall in blood pressure” value in the test on Rattus norvegicus [2] came to 20%; in the test with Rattus norvegicus [3], 9%.
`CC1(C)Oc2cnccc2[C@@H](N2CCCC2=O)[C@@H]1O`: the results for the “Max fall in blood pressure” value in the test with Rattus norvegicus [4] and in the test on Rattus norvegicus [1] were 7% and 41%, respectively.
For the compound `CC(=O)N[C@@H]1c2cnccc2OC(C)(C)[C@H]1O`, the entries for the “Max fall in blood pressure” value in the test with Rattus norvegicus [5] and in the test with Rattus norvegicus [3] were 43% and 14%, respectively.
Take `CCc1ccc2c(c1)C(N1CCCC1=O)[C@H](O)C(C)(C)O2` (some centres not stated): the “Max fall in blood pressure” value stood at 54% with Rattus norvegicus [5] and 11% in the test with Rattus norvegicus [3].
On to `CC(C)c1ccc2c(c1)C(N1CCCC1=O)[C@H](O)C(C)(C)O2` (some centres not stated), for which the “Max fall in blood pressure” value in the test with Rattus norvegicus [2] is on record as 60%; in the test with Rattus norvegicus [5] it was 36%; in the test with Rattus norvegicus [3] it was 17%.
As to `CC(C)(C)c1ccc2c(c1)C(N1CCCC1=O)[C@H](O)C(C)(C)O2` (some centres not stated), the figures for the “Max fall in blood pressure” value in the test with Rattus norvegicus [2], in the test on Rattus norvegicus [5] and in the test with Rattus norvegicus [3] were 49%, 39% and 9%, respectively.
For the compound `CC1(C)Oc2ccncc2[C@@H](N2CCCCC2=O)[C@@H]1O`, the results for the “Max fall in blood pressure” value in the test on Rattus norvegicus [5], in the test with Rattus norvegicus [6] and in the test on Rattus norvegicus [3] were 56%, 24% and 55%, respectively.
As for `CC1(C)C=C(N2CCCCC2=O)c2cnccc2O1`, the figures for the “Max fall in blood pressure” value in the test on Rattus norvegicus [4] and in the test on Rattus norvegicus [7] were 14% and 37%, respectively.
Take `CC1(C)Oc2ccc(C(F)(F)F)cc2C(N2CCCC2=O)[C@@H]1O` (some centres not stated): the “Max fall in blood pressure” value was determined as 17% with Rattus norvegicus [6] and 26% in the test on Rattus norvegicus [3].
Take `CC1(C)Oc2ccncc2[C@@H](N2CCCC2=O)[C@@H]1O`: the “Max fall in blood pressure” value with Rattus norvegicus [4] was 39%; in the test with Rattus norvegicus [7], 41%.
`CC1(C)Oc2ccc(-c3ccccc3)cc2C(N2CCCC2=O)[C@@H]1O` (some centres not stated): the results for the “Max fall in blood pressure” value in the test on Rattus norvegicus [7] and with Rattus norvegicus [8] were 14% and 20%, respectively.
As to `Cc1ccc2c(c1)C(N1CCCC1=O)[C@H](O)C(C)(C)O2` (some centres not stated), the “Max fall in blood pressure” value is listed as 12% in the test with Rattus norvegicus [7] and 49% in the test with Rattus norvegicus [1].
Turning to `CC1(C)Oc2ccc(C3CCCC3)cc2C(N2CCCC2=O)[C@@H]1O` (some centres not stated), the “Max fall in blood pressure” value in the test with Rattus norvegicus [8] came out at 66%; in the test with Rattus norvegicus [5] it was 24%.
`CC1(C)Oc2cccnc2[C@@H](N2CCCC2=O)[C@@H]1O`: in the test on Rattus norvegicus [1], the “Max fall in blood pressure” value is recorded as 15%.
As to `Cc1ccc2c(c1)C(N1CCCCC1=O)[C@H](O)C(C)(C)O2` (some centres not stated), the Max fall in blood pressure with Rattus norvegicus [7] worked out at 56%; with Rattus norvegicus [5] it was 33%; with Rattus norvegicus [3], 16%.
For the compound `CCCc1ccc2c(c1)C(N1CCCC1=O)[C@H](O)C(C)(C)O2` (some centres not stated), the results for the “Max fall in blood pressure” value with Rattus norvegicus [4] and in the test with Rattus norvegicus [7] were 17% and 42%, respectively.
For `CC1(C)Oc2cc[n+]([O-])cc2[C@@H](N2CCCCC2=O)[C@@H]1O`, the “Max fall in blood pressure” value in the test on Rattus norvegicus [5] is given as 68%; in the test on Rattus norvegicus [3], 39%.
Compound `CC1(C)Oc2ccccc2C(N2CCCC2=O)[C@@H]1O` (some centres not stated) came in with a Max fall in blood pressure in the test on Rattus norvegicus [1] of 49%.
On to `CC1(C)Oc2ccc(C#N)cc2C(N2CCCC2=O)C1O` (configuration not stated) [CROMAKALIM], for which the entries for the “Max fall in blood pressure” value in the test with Rattus norvegicus [5], in the test with Rattus norvegicus [6] and in the test on Rattus norvegicus [3] were 47%, 13% and 39%, respectively.

The values above are taken from ChEMBL document CHEMBL1125009, “Variation in the aromatic ring of cromakalim: antihypertensive activity of pyranopyridines and 6-alkyl-2H-1-benzopyrans” (1990).
